Assay results from different studies.
Protocols differ between the studies behind these lines.
Read-out: metabolic stability
Host: human

SMILES | medium | concentration | time | pH | half-life [min]
CCN(CC)S(=O)(=O)c1ccc(S(=O)(=O)N2CCC[C@@H](C(=O)N3CCC(F)(F)CC3)C2)cc1 | liver microsomes | 1.05 µM | – | – | 2.7
CCCN(C)Cc1cc(-c2[nH]c3cccc(F)c3c(=O)c2C)ccc1Cc1ccc(OC(F)(F)F)cc1 | liver microsomes | – | – | – | 1.67
CCN(CC)CCNC(=O)c1c(C)[nH]c(/C=C2\C(=O)Nc3ccc(F)cc32)c1C | liver microsomes | 1 µM | – | pH 7.4 | 37.4
COc1ccc(CNc2c(CO)cnc3c(C4CC4)cc(C#N)cc23)cc1Cl | liver microsomes | – | – | – | 19.5
O=C(CC1Cc2ccccc2C1)N[C@H](CN1CCCC1)[C@H](O)c1ccc2c(c1)OCCO2 | liver microsomes | – | – | – | 28
CCCCCCCc1c(C)nc2cc(OC)ccc2c1O | liver microsomes | 1 µM | – | – | 10.2
O=C(OC(C(F)(F)F)C(F)(F)F)N1Cc2ccc(OCCN3CCOCC3)cc2C1 | liver microsomes | – | – | – | 40
COc1ccc([C@@H]2Sc3ccccc3N(CCN(C)C)C(=O)[C@@H]2OC(C)=O)cc1 | hepatocytes | 1 µM | – | – | 91.8
C[C@H](CCCOc1cccc(CO)c1)[C@H]1CC[C@H]2[C@@H]3CC=C4C[C@@H](O)CC[C@]4(C)[C@H]3CC[C@]12C | liver microsomes | 1 µM | – | pH 7.4 | 330
CCCCOC(=O)NS(=O)(=O)c1sc(CC(C)C)cc1-c1ccc2c(c1)CCN(C(C)=O)C2 | liver microsomes | 1 µM | – | pH 7.4 | 8.7
O=S(=O)(Nc1cccc(-c2nnn[nH]2)c1)c1cc(Cl)c(Cl)cc1Cl | liver microsomes | – | – | – | 88
O=C(N[C@H](Cc1c[nH]c2ccccc12)C(=O)Nc1ccncc1)c1ccc(-c2cccc(F)c2)cc1F | liver microsomes | – | – | – | 18
CCCCOC(=O)NS(=O)(=O)c1sc(CC(C)C)cc1-c1ccc(OC(F)(F)F)c(Cn2ccnc2)c1 | liver microsomes | 1 µM | – | pH 7.4 | 10
CNS(=O)(=O)Cc1ccc2[nH]cc(CCN(C)C)c2c1 | hepatocytes | 5 µM | – | – | 448
O=C1CCN(C(=O)Nc2ccc(F)c(C(F)F)c2)[C@@H]2CCCC[C@H]12 | liver microsomes | – | – | – | > 56
CCS(=O)(=O)Nc1cccc(-c2cn(C)c(=O)c3ccccc23)c1 | liver microsomes | – | – | – | 315
C/C=C/C[C@H](C)[C@@H](OC)[C@@H](C)[C@H](O)C[C@H]1OC(=O)C=C[C@H]1CC | liver microsomes | – | – | – | 6.7
CC(C)NCC(O)COc1cccc2ccccc12 (stereo not drawn) | liver microsomes | 1 µM | – | pH 7.4 | 58.6
CCSC1CC(=O)C(C)(CCC(=O)Nc2c(O)ccc(C(=O)O)c2O)C2C3CC4CC12CC4(C)O3 (stereo not drawn) | liver microsomes | – | – | – | 22
CO[C@@H](C[C@H]1C(C)=CC[C@@H]2[C@]3(C)C[C@H](O[C@@H]4O[C@@H](C)[C@H](OC(=O)c5cccc(O)c5)[C@@H](O[C@@H]5O[C@H](CO)[C@@H](O)[C@H](O)[C@H]5NC(C)=O)[C@H]4O)[C@@H](O)C(C)(C)[C@H]3CC[C@]21C)[C@H](N)C(=O)O.O=C(O)C(F)(F)F | hepatocytes | 1 µM | – | – | > 360
CC[C@@H]1C=CC(=O)O[C@@H]1C[C@@H](O)[C@H](C)[C@H](OC)[C@@H](C)Cc1ccc(F)cc1 | liver microsomes | – | – | – | 3.3
CCOC(=O)NS(=O)(=O)c1sc(CC(C)C)cc1-c1ccc2c(c1)CN(C(=O)OCC)C2 | liver microsomes | 1 µM | – | pH 7.4 | 2.3
Cc1ccc(S(=O)(=O)Nc2cccc(-c3nnn[nH]3)c2)cc1C | liver microsomes | – | – | – | 2
COc1ccc2nc3cc(Cl)ccc3c(Nc3cc(CN4CCCC4)c(O)c(CN4CCCC4)c3)c2n1 | hepatocytes | 1 µM | – | – | 468
CCCCOC(=O)NS(=O)(=O)c1sc(CC(C)C)cc1-c1ccc2c(c1)CN(C(C)=O)CC2 | liver microsomes | 1 µM | – | pH 7.4 | 5.4
Cc1cccc(-n2ncc(Br)c(Br)c2=O)c1 | liver microsomes | – | – | – | 7.1
COc1ccc2cc(C(=O)Nc3ccc4c(c3)CN(C3CCC(=O)NC3=O)C4=O)ccc2c1 (stereo not drawn) | liver microsomes | 2 µM | 1 h | – | 3.8
